Laboratory results reported in ChEMBL document CHEMBL3758131, “Towards new 5-HT7 antagonists among arylsulfonamide derivatives of (aryloxy)ethyl-alkyl amines: Multiobjective based design, synthesis, and antidepressant and anxiolytic properties” (Eur J Med Chem, 2016).

Assays:
Mus musculus [1] = assay: Antidepressant activity in C57BL/6J mouse assessed as number of events at […] mg/kg, ip measured over 6 mins by tail suspension test (reference value: 1325.1 +/- 77.8 to 1773.4 +/- 109.9); type: functional
Mus musculus [2] = assay: Antidepressant activity in C57BL/6J mouse assessed as immobility time at […] mg/kg, ip measured over 6 mins by tail suspension test (reference value: 160.7 +/- 12 to 170.6 +/- 9 sec); type: functional
[3] = molecular target: T1, 5-hydroxytryptamine receptor 7 (Homo sapiens, UniProt P34969); assay: Antagonist activity at human 5-HT7B receptor expressed in […] cells assessed as inhibition of 5-CT induced cAMP production at 10^-6 M after 30 mins by TR-FRET assay; type: functional, cell-based
T1 sequence (P34969 whole entry): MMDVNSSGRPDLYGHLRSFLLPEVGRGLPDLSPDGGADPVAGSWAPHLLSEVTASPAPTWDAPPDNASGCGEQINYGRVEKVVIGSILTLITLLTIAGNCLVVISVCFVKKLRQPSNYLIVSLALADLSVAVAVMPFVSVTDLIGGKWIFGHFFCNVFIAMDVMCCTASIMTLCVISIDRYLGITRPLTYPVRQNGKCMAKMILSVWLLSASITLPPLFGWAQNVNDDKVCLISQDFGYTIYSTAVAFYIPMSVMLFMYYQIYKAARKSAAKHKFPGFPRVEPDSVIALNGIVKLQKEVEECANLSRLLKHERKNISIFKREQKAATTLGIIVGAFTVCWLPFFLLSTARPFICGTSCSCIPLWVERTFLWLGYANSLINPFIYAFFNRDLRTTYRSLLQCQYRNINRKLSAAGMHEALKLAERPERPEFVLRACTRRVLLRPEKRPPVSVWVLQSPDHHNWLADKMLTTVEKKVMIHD

Rattus norvegicus = assay: Antidepressant activity in ip dosed Wistar rat assessed as reduction in immobility time of rat by forced swim test; type: functional; details: read-out: MED
Method in brief: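 Male Wistar rats (220-250 g), ip injection 30 min before test. Day 1: 15-min pre-swim in a cylinder with 15 cm of water at 25 °C, then drying under a lamp. Next day: total immobility recorded over the whole 5-min test, with fresh water for each rat.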

Mus musculus [4] = assay: Antidepressant activity in C57BL/6J mouse assessed as average force at […] mg/kg, ip measured over 6 mins by tail suspension test (reference value: 0.281 +/- 0.018 to 0.359 +/- 0.027 N); type: functional
Homo sapiens = species: Homo sapiens; assay: Selectivity index ratio of Ki for human 5-HT1A receptor to Ki for human 5-HT7B
[5] = molecular target: 5-hydroxytryptamine receptor 2A (Homo sapiens, UniProt P28223); assay: Displacement of [3H]-Ketanserin from human 5-HT2A receptor expressed in HEK293 cells after 1 hr; type: cell-based
Sequence of 5-hydroxytryptamine receptor 2A (P28223 whole entry): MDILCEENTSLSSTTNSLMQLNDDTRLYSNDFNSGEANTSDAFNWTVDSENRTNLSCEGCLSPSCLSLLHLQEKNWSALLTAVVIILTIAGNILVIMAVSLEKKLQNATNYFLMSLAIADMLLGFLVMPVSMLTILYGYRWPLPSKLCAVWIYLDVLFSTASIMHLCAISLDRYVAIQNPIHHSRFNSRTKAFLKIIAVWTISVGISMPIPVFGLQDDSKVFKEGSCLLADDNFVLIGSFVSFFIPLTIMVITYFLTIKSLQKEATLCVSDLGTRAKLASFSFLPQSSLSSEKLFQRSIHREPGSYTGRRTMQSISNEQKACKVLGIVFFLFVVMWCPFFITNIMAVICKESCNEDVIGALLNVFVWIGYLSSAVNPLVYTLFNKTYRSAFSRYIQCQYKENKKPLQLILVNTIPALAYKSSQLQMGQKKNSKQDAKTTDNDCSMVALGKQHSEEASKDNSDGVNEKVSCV

[6] = molecular target: T1, 5-hydroxytryptamine receptor 7; assay: Displacement of [3H]-5-CT from human 5-HT7B receptor expressed in HEK293 cells after 1 hr; type: cell-based
Method in brief: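 Competition binding on membranes from HEK293 cells stably expressing human 5-HT7b or 5-HT1A. Incubation 1 h, at 37 °C for 5-HT7b and at room temperature for 5-HT1A. Non-specific binding defined with 10 µM 5-HT.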

Mus musculus [7] = assay: Antidepressant activity in ip dosed C57BL/6J mouse assessed as reduction in immobility time of mouse by tail suspension test; type: functional; details: read-out: MED
Mus musculus [8] = assay: Antidepressant activity in C57BL/6J mouse assessed as immobility time at 5 mg/kg, ip measured over 6 mins by tail suspension test (reference value: 160.7 +/- 12 to 170.6 +/- 9 sec); type: functional

Compound O=S(=O)(NC1CCN(CCOc2ccccc2C2CCCC2)CC1)c1cccc(F)c1 has an Activity (Mus musculus [1]) of 1595.4, a Time (Mus musculus [2]) of 192.5 s and an inhibition [3] of 90%. The minimal effective dose (Rattus norvegicus) was 1.25 mg/kg, the Activity (Mus musculus [4]) was 0.29 N and the Ratio Ki (Homo sapiens) was 31. The Ki [5] was 0.303 µM, the Ki [6] was 0.019 µM and the minimal effective dose (Mus musculus [7]) was 2.5 mg/kg. The Time (Mus musculus [8]) was 142.8 s.
